Substitutions are numbered along the chain they refer to. In names and notes the source's numbering stands.
Columns and labels:
[1] = molecular target: T1, 4EHP used for ITC, wild type (human, UniProt O60573 1-245); assay: ITC
T1 sequence: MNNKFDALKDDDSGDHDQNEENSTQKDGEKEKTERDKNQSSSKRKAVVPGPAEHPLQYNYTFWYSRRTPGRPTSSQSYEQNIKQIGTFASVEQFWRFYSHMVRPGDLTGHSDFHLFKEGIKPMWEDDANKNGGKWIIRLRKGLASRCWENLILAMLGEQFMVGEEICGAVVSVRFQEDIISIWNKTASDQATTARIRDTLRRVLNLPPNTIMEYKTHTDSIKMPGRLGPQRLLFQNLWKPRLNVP

4EHP S99N used for ITC = molecular target: T2, 4EHP S99N used for ITC (human, UniProt O60573 1-245, S99N); assay: ITC
T2 sequence: T1 sequence with S99N

[2] = molecular target: T3, 4EHP-His6 (residues A52–F234), RE-LL mutant, of the competition assays (human, UniProt O60573 52-234, R103L | E149L); assay: pull-down
T3 sequence: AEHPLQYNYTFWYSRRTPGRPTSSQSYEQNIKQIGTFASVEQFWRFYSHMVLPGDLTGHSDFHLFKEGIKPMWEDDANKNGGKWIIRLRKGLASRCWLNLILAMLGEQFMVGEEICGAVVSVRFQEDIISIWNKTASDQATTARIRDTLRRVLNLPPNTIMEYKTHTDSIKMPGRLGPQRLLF

endogenous GYF2 = assay: Pull-down of GYF2 by tagged 4EHP in HEK293T cells; assay type: binding, human; details: Western blot
How it was run: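 Streptavidin pull-downs used HEK293T lysates containing RNase A and expressed V5-SBP-4EHP, wild type or mutants. V5-SBP-MBP was the negative control. Inputs (1–1.5%) and bound fractions (up to 30% for GYF2) were analysed by Western blot with anti-V5 and anti-GYF2 antibodies, using ECL detection.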

endogenous GYF1 = assay: Pull-down of GYF1 by tagged 4EHP in HEK293T cells; assay type: binding, human; details: V5-SBP-4EHP, Western blot
4EHP = assay: Pull-down / coimmunoprecipitation with 4EHP in HEK293T cell lysates; assay type: binding, human; details: Western blot
How it was run: (§1)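 Streptavidin-bead pull-down from RNase A-treated HEK293T lysates of cells expressing V5-SBP-tagged 4EHP or eIF4E (wild type or mutants). Co-bound endogenous GYF2, 4E-T and 4E-BP1 were probed; for 4EHP, co-expressed GFP-4E-BP1 was also probed, with V5-SBP-MBP as negative control. Inputs and bound fractions were analysed by Western blot with anti-V5, anti-GFP, anti-GYF2 and other antibodies, using ECL detection.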

eIF4E = assay: Pull-down / coimmunoprecipitation with eIF4E in HEK293T cell lysates; assay type: binding, human; details: streptavidin pull-down, Western blot
How it was run: as §1

TRIIYDRKFLMECRNSPVTKTPPRDLPTIPGVTS [4E-BP1 peptide, ITC] showed a Kd [1] of 0.055 µM and a Kd (4EHP S99N used for ITC) of 0.004 µM.

TRIIYDRKFLMECRNSPVTKTPPRDLPTIPGVTS (domain or fragment) [4E-BP1 peptide (residues T50–S83) with C-terminal GB1 tag, of the competition assays]: binds [2].

B1: 4EHP RE-LL: 4EHP R103L, E149L; auxiliary surface mutant (protein)
chain: T1 sequence with R103L, E149L
For B1, the “binding to endogenous GYF2” value (endogenous GYF2) was “strongly reduced binding to endogenous GYF2” and the “binding to endogenous GYF1” value (endogenous GYF1) was “disrupted binding to endogenous GYF1”.

B2: 4EHP S99N: 4EHP S99N; dorsal surface mutant (protein, UniProt O60573 1-245, looked up, variant S99N)
Eukaryotic translation …: T1 sequence with S99N
With B2 the “binding to endogenous GYF2” value (endogenous GYF2) was “Binding of GYF2 was not affected by the S99N mutation”.

B3: 4EHP cap: 4EHP W124A; cap-binding pocket mutant (protein, UniProt O60573 1-245, looked up, variant W124A)
Eukaryotic translation …: T1 sequence with W124A
In the case of B3, the “binding to endogenous GYF2” value (endogenous GYF2) is reported as “still binds to GYF1/2”.

In the case of KYKLADYRYGREEMLALFLKDNKIPSDLLDKEFLPILQ [GYF2 C+L+NC peptide, ITC], the Kd [1] is reported as 0.014 µM.

B4: 4E-T: Hs 4E-T Q9NRA8, full-length (1–985) (protein)
chain: MDRRSMGETESGDAFLDLKKPPASKCPHRYTKEELLDIKELPHSKQRPSCLSEKYDSDGVWDPEKWHASLYPASGRSSPVESLKKELDTDRPSLVRRIVDPRERVKEDDLDVVLSPQRRSFGGGCHVTAAVSSRRSGSPLEKDSDGLRLLGGRRIGSGRIISARTFEKDHRLSDKDLRDLRDRDRERDFKDKRFRREFGDSKRVFGERRRNDSYTEEEPEWFSAGPTSQSETIELTGFDDKILEEDHKGRKRTRRRTASVKEGIVECNGGVAEEDEVEVILAQEPAADQEVPRDAVLPEQSPGDFDFNEFFNLDKVPCLASMIEDVLGEGSVSASRFSRWFSNPSRSGSRSSSLGSTPHEELERLAGLEQAILSPGQNSGNYFAPIPLEDHAENKVDILEMLQKAKVDLKPLLSSLSANKEKLKESSHSGVVLSVEEVEAGLKGLKVDQQVKNSTPFMAEHLEETLSAVTNNRQLKKDGDMTAFNKLVSTMKASGTLPSQPKVSRNLESHLMSPAEIPGQPVPKNILQELLGQPVQRPASSNLLSGLMGSLEPTTSLLGQRAPSPPLSQVFQTRAASADYLRPRIPSPIGFTPGPQQLLGDPFQGMRKPMSPITAQMSQLELQQAALEGLALPHDLAVQAANFYQPGFGKPQVDRTRDGFRNRQQRVTKSPAPVHRGNSSSPAPAASITSMLSPSFTPTSVIRKMYESKEKSKEEPASGKAALGDSKEDTQKASEENLLSSSSVPSADRDSSPTTNSKLSALQRSSCSTPLSQANRYTKEQDYRPKATGRKTPTLASPVPTTPFLRPVHQVPLVPHVPMVRPAHQLHPGLVQRMLAQGVHPQHLPSLLQTGVLPPGMDLSHLQGISGPILGQPFYPLPAASHPLLNPRPGTPLHLAMVQQQLQRSVLHPPGSGSHAAAVSVQTTPQNVPSRSGLPHMHSQLEHRPSQRSSSPVGLAKWFGSDVLQQPLPSMPAKVISVDELEYRQ
B4 was tested, and the “interaction with 4EHP in cell lysates, endogenous binding partner” value (4EHP; HEK293T cell lysates, streptavidin pull-down) was “interacted with both eIF4E and 4EHP” and the “interaction with eIF4E in cell lysates” value (eIF4E) was “interacted with both eIF4E and 4EHP”.

B5: GYF1 A2+3*: GYF1 E86A, N95F; auxiliary site 2 mutant (listed as A2*) (protein, UniProt O75420 1-1035, looked up, variant E86A N95F)
GRB10-interacting GYF protein …: MAAETLNFGPEWLRALSGGGSVASPPPSPAMPKYKLADYRYGREEMLALYVKENKVPEELQDKEFAAVLQDEPLQPLALEPLTEEAQRNFSLSVFSVAVLRLMGKGAGPPLAGTSRGRGSTRSRGRGRGDSCFYQRSIEEGDGAFGRSPREIQRSQSWDDRGERRFEKSARRDGARCGFEEGGAGPRKEHARSDSENWRSLREEQEEEEEGSWRLGAGPRRDGDRWRSASPDGGPRSAGWREHGERRRKFEFDLRGDRGGCGEEEGRGGGGSSHLRRCRAPEGFEEDKDGLPEWCLDDEDEEMGTFDASGAFLPLKKGPKEPIPEEQELDFQGLEEEEEPSEGLEEEGPEAGGKELTPLPPQEEKSSSPSPLPTLGPLWGTNGDGDETAEKEPPAAEDDIRGIQLSPGVGSSAGPPGDLEDDEGLKHLQQEAEKLVASLQDSSLEEEQFTAAMQTQGLRHSAAATALPLSHGAARKWFYKDPQGEIQGPFTTQEMAEWFQAGYFSMSLLVKRGCDEGFQPLGEVIKMWGRVPFAPGPSPPPLLGNMDQERLKKQQELAAAALYQQLQHQQFLQLVSSRQLPQCALREKAALGDLTPPPPPPPQQQQQQLTAFLQQLQALKPPRGGDQNLLPTMSRSLSVPDSGRLWDVHTSASSQSGGEASLWDIPINSSTQGPILEQLQLQHKFQERREVELRAKREEEERKRREEKRRQQQQEEQKRRQEEEELFRRKHVRQQELLLKLLQQQQAVPVPPAPSSPPPLWAGLAKQGLSMKTLLELQLEGERQLHKQPPPREPARAQAPNHRVQLGGLGTAPLNQWVSEAGPLWGGPDKSGGGSSGLGLWEDTPKSGGSLVRGLGLKNSRSSPSLSDSYSHLSGRPIRKKTEEEEKLLKLLQGIPRPQDGFTQWCEQMLHTLSATGSLDVPMAVAILKEVESPYDVHDYIRSCLGDTLEAKEFAKQFLERRAKQKASQQRQQQQEAWLSSASLQTAFQANHSTKLGPGEGSKAKRRALMLHSDPSILGYSLHGSSGEIESVDDY
With B5 the “interaction with 4EHP in cells, overexpressed binding partner” value (4EHP; HEK293T cells, GFP-tagged protein and V5-SBP-4EHP) was “did not affect binding to overexpressed 4EHP in human cells”.

Reference: paper PMC5538437 (Genes & Development, 2017)
